Measurements: ChEMBL document CHEMBL3259569 (J Med Chem, 2014)
Active and inactive are the calls of the source. No cut-off for these calls is given here.

Experiments:
[1] = Cytotoxicity against human HSC3 cells by MTT assay; format: functional, cell-based; details: HSC-3
[2] = Cmax in ICR mouse at 10 mg/kg, po by LC-MS/MS analysis; format: ADME, organism-based; set-up: dose 10 mg/kg, route oral; details: in vivo
[3] = AUC (0 to infinity) in ICR mouse at 2 mg/kg, iv by LC-MS/MS analysis; format: ADME, organism-based; set-up: time infinity, dose 2 mg/kg, route intravenous; details: plasma
HCT-116 [4] = assay: Cytotoxicity against human HCT116 cells by MTT assay; format: functional, cell-based
Histone deacetylase = assay: Inhibition of HDAC in human HeLa cell nuclear extract using Boc-Lys(Ac)-AMC as substrate after 30 mins by fluorimetric analysis; format: protein assay
[5] = target: Histone deacetylase (Homo sapiens) (UniProt Q13547+O15379+Q9UBN7+Q92769+Q9UQL6+Q8WUI4+Q9BY41+Q96DB2+P56524+Q9UKV0+Q969S8); details: HCT-116, 1 uM
HCT-116 [6] = assay: Induction of apoptosis in human HCT116 cells assessed as caspase-3 activation at 3 uM after 24 hrs by Western blotting analysis in presence of Z-VAD-FMK; format: functional, cell-based
Summary of the method: (§1)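 HCT116 cells treated 24 h with 3 μM compound with or without 20 μM z-VAD-fmk pan-caspase inhibitor; caspase 3 and PARP assessed by Western blot.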

MCF7 = assay: Cytotoxicity against human MCF7 cells by MTT assay; format: functional, cell-based
[7] = Volume of distribution at steady state in ICR mouse at 2 mg/kg, iv by LC-MS/MS analysis; format: ADME, organism-based; set-up: dose 2 mg/kg, route intravenous; details: in vivo, read-out: Vdss
A549 = assay: Cytotoxicity against human A549 cells by MTT assay; format: functional, cell-based
HCT-116 [8] = assay: Induction of apoptosis in human HCT116 cells assessed as PARP cleavage after 24 hrs by Western blotting analysis; format: functional, cell-based
Summary of the method: (§2)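 HCT116 cells treated with indicated concentrations for 24 h; lysates probed by Western blot for caspase 3 and PARP cleavage.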

[9] = AUC (0 to infinity) in ICR mouse at 10 mg/kg, po by LC-MS/MS analysis; format: ADME, organism-based; set-up: time infinity, dose 10 mg/kg, route oral; details: plasma
[10] = Cytotoxicity against human MKN45 cells by MTT assay; format: functional, cell-based; details: MKN-45
HCT-116 [11] = assay: Induction of apoptosis in human HCT116 cells assessed as caspase-3 activation after 24 hrs by Western blotting analysis; format: functional, cell-based; summary of the method: as §2
[12] = target: T1, Protein deacetylase HDAC6 (Homo sapiens, UniProt Q9UBN7); assay: Inhibition of HDAC6 (unknown origin) using RHKK(Ac) (379 to 382) p53 peptide as substrate by fluorescence assay
T1 sequence (Q9UBN7 whole entry): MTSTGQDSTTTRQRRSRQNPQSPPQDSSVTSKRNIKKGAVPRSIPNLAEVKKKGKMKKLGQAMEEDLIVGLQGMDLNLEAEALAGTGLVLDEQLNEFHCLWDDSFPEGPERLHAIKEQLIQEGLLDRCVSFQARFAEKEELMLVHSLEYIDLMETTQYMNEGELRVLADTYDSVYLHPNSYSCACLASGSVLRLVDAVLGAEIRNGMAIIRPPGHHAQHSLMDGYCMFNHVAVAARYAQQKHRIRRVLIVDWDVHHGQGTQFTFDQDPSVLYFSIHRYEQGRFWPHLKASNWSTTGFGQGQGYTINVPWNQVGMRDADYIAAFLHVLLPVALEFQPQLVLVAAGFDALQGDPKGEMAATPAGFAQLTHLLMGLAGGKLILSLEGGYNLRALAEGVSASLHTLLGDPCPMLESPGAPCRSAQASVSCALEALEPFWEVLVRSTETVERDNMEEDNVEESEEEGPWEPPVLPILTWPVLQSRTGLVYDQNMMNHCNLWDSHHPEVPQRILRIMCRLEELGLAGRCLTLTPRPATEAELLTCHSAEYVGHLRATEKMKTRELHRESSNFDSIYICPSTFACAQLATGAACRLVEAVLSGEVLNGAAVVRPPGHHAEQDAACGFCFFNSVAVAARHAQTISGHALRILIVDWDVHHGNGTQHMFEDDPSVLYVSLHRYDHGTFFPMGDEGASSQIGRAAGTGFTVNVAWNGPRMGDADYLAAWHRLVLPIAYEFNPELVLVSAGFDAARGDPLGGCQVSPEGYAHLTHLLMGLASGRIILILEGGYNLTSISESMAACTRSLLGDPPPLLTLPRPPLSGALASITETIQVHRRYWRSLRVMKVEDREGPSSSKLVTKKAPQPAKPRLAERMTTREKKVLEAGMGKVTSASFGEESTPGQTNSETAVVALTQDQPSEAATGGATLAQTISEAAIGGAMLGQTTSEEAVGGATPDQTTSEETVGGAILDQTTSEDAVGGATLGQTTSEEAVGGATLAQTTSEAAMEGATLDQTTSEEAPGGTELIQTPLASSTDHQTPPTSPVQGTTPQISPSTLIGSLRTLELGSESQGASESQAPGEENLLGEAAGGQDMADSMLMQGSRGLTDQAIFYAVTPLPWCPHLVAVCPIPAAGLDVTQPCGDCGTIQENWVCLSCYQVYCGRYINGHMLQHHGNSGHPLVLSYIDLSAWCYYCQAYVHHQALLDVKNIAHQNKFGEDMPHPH

HCT-116 [13] = assay: Antitumor activity against human HCT116 cells xenografted in po dosed nude athymic mouse assessed as tumor growth inhibition after 2 to 16 days; format: functional, organism-based
Histone deacetylase 1 = Histone deacetylase 1 (Homo sapiens, UniProt Q13547); assay: Inhibition of HDAC1 (unknown origin) using RHKK(Ac) (379 to 382) p53 peptide as substrate by fluorescence assay
Sequence of Histone deacetylase 1 (Q13547 whole entry): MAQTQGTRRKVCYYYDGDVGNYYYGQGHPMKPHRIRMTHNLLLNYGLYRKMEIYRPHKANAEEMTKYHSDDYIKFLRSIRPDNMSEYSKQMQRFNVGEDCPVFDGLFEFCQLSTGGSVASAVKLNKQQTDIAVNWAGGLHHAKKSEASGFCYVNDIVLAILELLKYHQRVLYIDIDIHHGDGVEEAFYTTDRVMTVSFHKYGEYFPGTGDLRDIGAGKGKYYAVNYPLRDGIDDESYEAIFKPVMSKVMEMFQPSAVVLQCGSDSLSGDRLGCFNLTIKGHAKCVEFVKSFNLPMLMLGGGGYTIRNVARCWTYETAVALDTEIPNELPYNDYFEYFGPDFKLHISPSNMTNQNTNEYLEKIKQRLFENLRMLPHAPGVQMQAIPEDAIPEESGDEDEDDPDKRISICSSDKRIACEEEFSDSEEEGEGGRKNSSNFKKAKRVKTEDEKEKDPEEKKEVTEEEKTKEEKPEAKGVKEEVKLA

TSGH = assay: Cytotoxicity against human TSGH cells by MTT assay; format: functional, cell-based
Histone deacetylase 9 = Histone deacetylase 9 (Homo sapiens, UniProt Q9UKV0); assay: Inhibition of HDAC9 (unknown origin) by fluorescence assay
Sequence of Histone deacetylase 9 (Q9UKV0 whole entry): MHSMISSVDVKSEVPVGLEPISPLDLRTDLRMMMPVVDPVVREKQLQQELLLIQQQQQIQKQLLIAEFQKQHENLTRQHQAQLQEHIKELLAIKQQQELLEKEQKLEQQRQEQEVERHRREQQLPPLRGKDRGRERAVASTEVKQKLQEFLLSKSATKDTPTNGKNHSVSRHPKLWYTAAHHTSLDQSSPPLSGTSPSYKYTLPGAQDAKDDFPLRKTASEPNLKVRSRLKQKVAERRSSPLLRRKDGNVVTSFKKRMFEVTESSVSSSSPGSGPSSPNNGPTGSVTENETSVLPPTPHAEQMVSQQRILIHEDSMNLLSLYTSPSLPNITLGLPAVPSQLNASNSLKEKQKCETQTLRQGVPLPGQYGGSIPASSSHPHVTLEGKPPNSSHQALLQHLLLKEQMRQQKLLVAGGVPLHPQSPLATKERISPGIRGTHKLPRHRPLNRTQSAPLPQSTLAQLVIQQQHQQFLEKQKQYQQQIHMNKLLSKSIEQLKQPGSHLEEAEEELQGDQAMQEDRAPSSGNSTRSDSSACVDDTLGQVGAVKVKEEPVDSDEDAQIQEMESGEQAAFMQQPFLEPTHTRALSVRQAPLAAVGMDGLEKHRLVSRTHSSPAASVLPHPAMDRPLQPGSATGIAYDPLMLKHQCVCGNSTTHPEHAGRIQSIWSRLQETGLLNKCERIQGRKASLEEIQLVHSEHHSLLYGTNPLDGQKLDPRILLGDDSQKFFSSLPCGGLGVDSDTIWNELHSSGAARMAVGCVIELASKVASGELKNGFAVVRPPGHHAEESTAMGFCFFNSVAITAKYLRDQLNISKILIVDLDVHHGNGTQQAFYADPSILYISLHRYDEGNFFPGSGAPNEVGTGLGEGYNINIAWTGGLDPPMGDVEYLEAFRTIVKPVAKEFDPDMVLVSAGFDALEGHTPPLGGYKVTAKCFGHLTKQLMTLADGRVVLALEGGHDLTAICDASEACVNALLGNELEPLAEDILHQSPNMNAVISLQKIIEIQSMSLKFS
Summary of the method: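 Run by a contract testing lab. Compounds were dissolved in DMSO and tested in 10-dose IC50 mode, using 3-fold serial dilution starting at 10 μM. IC50 was taken from the dose series.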

PC-3 = assay: Cytotoxicity against human PC3 cells by MTT assay; format: functional, cell-based
HCT-116 [14] = assay: Induction of apoptosis in human HCT116 cells assessed as accumulation at sub-G1 phase after 24 hrs by propidium iodide staining-based flow cytometric analysis; format: functional, cell-based
Summary of the method: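 HCT116 cells treated with indicated concentrations for 24 h; DNA content analyzed by flow cytometry for cell cycle distribution and sub-G1 fraction; means of at least three independent experiments.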

HCT-116 [15] = assay: Antitumor activity against human HCT116 cells xenografted in nude athymic mouse assessed as tumor growth inhibition at 25 mg/kg/day, po after 2 to 16 days relative to control; format: functional; details: read-out: TGI
KB = assay: Cytotoxicity against human KB cells by MTT assay; format: functional, cell-based
[16] = Half life in ICR mouse at 2 mg/kg, iv by LC-MS/MS analysis; format: ADME, organism-based; set-up: dose 2 mg/kg, route intravenous; details: in vivo
HCT-116 [17] = assay: Induction of apoptosis in p53 knock down human HCT116 cells assessed as PARP cleavage at 1 uM after 24 hrs by immunoblotting analysis; format: functional, cell-based
HCT-116 [18] = assay: Induction of apoptosis in human HCT116 cells assessed as PARP cleavage at 3 uM after 24 hrs by Western blotting analysis in presence of Z-VAD-FMK; format: functional, cell-based; summary of the method: as §1

Cmax [2]: 409 ng/mL
AUC(0-inf) [3]: 289 ng·h/mL
IC50 (Histone deacetylase): 100 nM
inhibition [5]: inactive
Vd [7]: 9.8 L/kg
AUC(0-inf) [9]: 466 ng·h/mL
IC50 [12]: 5.2 nM
IC50 (Histone deacetylase 1): 310 nM
IC50 (Histone deacetylase 9): 5340 nM
half-life [16]: 2.5 h
SMILES: O=C(/C=C/c1cccc(S(=O)(=O)n2ccc3cccnc32)c1)NO
IC50 [1]: 660 nM
IC50 (HCT-116 [4]): 390 nM
Activity (HCT-116 [6]): inactive
IC50 (MCF7): 1330 nM
IC50 (A549): 1330 nM
Activity (HCT-116 [8]): Dose-dependent effect
IC50 [10]: 2510 nM
Activity (HCT-116 [11]): Dose-dependent effect
TGI (HCT-116 [13]): Dose-dependent effect
IC50 (TSGH): 2100 nM
IC50 (PC-3): 1630 nM
Activity (HCT-116 [14]): Dose-dependent effect
inhibition in vivo at 25 mg/kg/day (HCT-116 [15]): 55.8%
IC50 (KB): 760 nM
Activity (HCT-116 [17]): inactive
Activity (HCT-116 [18]): inactive
